ChEMBL document CHEMBL4340551, “Design, synthesis and preliminary bioactivity studies of indomethacin derivatives as Bcl-2/Mcl-1 dual inhibitors” (Bioorg Med Chem, 2019)

Columns and labels:
[1] = target: T1, Apoptosis regulator Bcl-2 (Homo sapiens, UniProt P10415); experiment: Inhibition of 5-FAM-tagged Bid-BH3 peptide binding to Bcl2 (unknown origin) by fluorescence polarization assay; conditions: read-out: Ki
Bcl-2-like protein 1 = Bcl-2-like protein 1 (Homo sapiens, UniProt Q07817); experiment: Inhibition of 5-FAM-tagged Bid-BH3 peptide binding to Bcl-XL (unknown origin) by fluorescence polarization assay
In short: (§1)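 Competitive fluorescence polarization in which compounds displace labelled Bid-BH3 peptide from the Bcl-2 family protein, read as a fall in mP. IC50 taken from mP versus concentration. Ki calculated from IC50, Kd, and the peptide and protein concentrations.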

[2] = target: Induced myeloid leukemia cell differentiation protein Mcl-1 (Homo sapiens, UniProt Q07820); experiment: Inhibition of 5-FAM-tagged Bid-BH3 peptide binding to Mcl1 (unknown origin) by fluorescence polarization assay; in short: as §1
PC-3 = experiment: Antiproliferative activity against human PC3 cells assessed as reduction in cell growth incubated for 48 hrs by MTT assay; assay type: functional, cell-based; conditions: PC-3, 48 h
In short: (§2)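 PC-3, Jurkat and K562 cells grown in RPMI 1640 with 10% FBS at 37°C, 5% CO2. Cells seeded at 2000-4000 per well and left 8 h before compound addition at a range of concentrations. Exposure 48 h, then 0.5% MTT solution for 4 h. Formazan dissolved in DMSO and absorbance read at 570 nm. IC50 derived from concentrations and inhibitory ratios.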

Jurkat [3] = experiment: Antiproliferative activity against human Jurkat cells assessed as reduction in cell growth incubated for 48 hrs by MTT assay; assay type: functional, cell-based; in short: as §2
K562 = experiment: Antiproliferative activity against human K562 cells assessed as reduction in cell growth incubated for 48 hrs by MTT assay; assay type: functional, cell-based; conditions: K562, 48 h; in short: as §2
[4] = target: T1, Apoptosis regulator Bcl-2; experiment: Potency index, ratio of Ki for WL276 to Ki for test compound for inhibition of 5-FAM-tagged Bid-BH3 peptide binding to Bcl2 (unknown origin) by fluorescence polarization assay
[5] = target: T1, Apoptosis regulator Bcl-2; experiment: Potency index, ratio of Ki for UMI77 to Ki for test compound for inhibition of 5-FAM-tagged Bid-BH3 peptide binding to Bcl2 (unknown origin) by fluorescence polarization assay
Jurkat [6] = experiment: Potency index, ratio of IC50 for WL276 to IC50 for test compound for antiproliferative activity against human Jurkat cells assessed as reduction in cell growth incubated for 48 hrs by MTT assay; assay type: functional
Jurkat [7] = experiment: Induction of apoptosis in human Jurkat cells assessed as viable cells level at 20 uM incubated for 48 hrs by annexin-V/FITC and propidium iodide staining based flow cytometry (reference value: 86.5%); assay type: functional
Jurkat [8] = experiment: Induction of apoptosis in human Jurkat cells assessed as early apoptotic cells level at 20 uM incubated for 48 hrs by annexin-V/FITC and propidium iodide staining based flow cytometry (reference value: 7.02%); assay type: functional
Jurkat [9] = experiment: Induction of apoptosis in human Jurkat cells assessed as late apoptotic cells level at 20 uM incubated for 48 hrs by annexin-V/FITC and propidium iodide staining based flow cytometry (reference value: 6.29%); assay type: functional
Jurkat [10] = experiment: Induction of apoptosis in human Jurkat cells assessed as necrotic cells level at 20 uM incubated for 48 hrs by annexin-V/FITC and propidium iodide staining based flow cytometry (reference value: 6.29%); assay type: functional
Jurkat [11] = experiment: Induction of apoptosis in human Jurkat cells assessed as viable cells level at 40 uM incubated for 48 hrs by annexin-V/FITC and propidium iodide staining based flow cytometry (reference value: 86.5%); assay type: functional
Jurkat [12] = experiment: Induction of apoptosis in human Jurkat cells assessed as early apoptotic cells level at 40 uM incubated for 48 hrs by annexin-V/FITC and propidium iodide staining based flow cytometry (reference value: 7.02%); assay type: functional
Jurkat [13] = experiment: Induction of apoptosis in human Jurkat cells assessed as late apoptotic cells level at 40 uM incubated for 48 hrs by annexin-V/FITC and propidium iodide staining based flow cytometry (reference value: 6.29%); assay type: functional
Jurkat [14] = experiment: Induction of apoptosis in human Jurkat cells assessed as necrotic cells level at 40 uM incubated for 48 hrs by annexin-V/FITC and propidium iodide staining based flow cytometry (reference value: 6.29%); assay type: functional
Jurkat [15] = experiment: Induction of apoptosis in human Jurkat cells incubated for 48 hrs by annexin-V/FITC and propidium iodide staining based flow cytometry; assay type: functional, cell-based

T1 sequence (P10415 whole entry): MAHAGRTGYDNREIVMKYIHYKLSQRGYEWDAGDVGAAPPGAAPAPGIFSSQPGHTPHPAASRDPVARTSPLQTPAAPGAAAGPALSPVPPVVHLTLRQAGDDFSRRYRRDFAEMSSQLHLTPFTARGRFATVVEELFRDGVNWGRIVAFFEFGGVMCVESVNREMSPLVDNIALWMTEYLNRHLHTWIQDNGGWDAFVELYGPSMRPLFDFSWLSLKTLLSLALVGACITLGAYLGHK
Sequence of Induced myeloid leukemia cell differentiation protein Mcl-1 (Q07820 whole entry): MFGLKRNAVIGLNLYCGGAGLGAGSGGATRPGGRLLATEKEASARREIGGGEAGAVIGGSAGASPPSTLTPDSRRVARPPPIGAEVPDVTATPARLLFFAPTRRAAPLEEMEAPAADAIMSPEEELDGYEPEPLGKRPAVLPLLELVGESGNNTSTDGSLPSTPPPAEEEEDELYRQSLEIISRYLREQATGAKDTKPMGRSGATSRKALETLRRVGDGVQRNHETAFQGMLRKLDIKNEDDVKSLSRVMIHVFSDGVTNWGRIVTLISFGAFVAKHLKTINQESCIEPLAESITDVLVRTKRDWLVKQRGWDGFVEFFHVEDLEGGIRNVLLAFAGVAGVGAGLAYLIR
Sequence of Bcl-2-like protein 1 (Q07817 whole entry): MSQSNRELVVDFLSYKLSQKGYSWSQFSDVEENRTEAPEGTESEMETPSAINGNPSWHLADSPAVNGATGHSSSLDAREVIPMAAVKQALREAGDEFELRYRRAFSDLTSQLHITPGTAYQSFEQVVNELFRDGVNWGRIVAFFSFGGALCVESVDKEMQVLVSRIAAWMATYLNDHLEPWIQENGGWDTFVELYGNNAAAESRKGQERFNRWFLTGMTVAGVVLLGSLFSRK

Ki [1]: 0.44 µM
Ki (Bcl-2-like protein 1): Not Active
Ki [2]: 0.44 µM
IC50 (PC-3): 25.8 µM
IC50 (Jurkat [3]): 24.7 µM
IC50 (K562): 35.9 µM
Ratio Ki [4]: 2 to 3
Ratio Ki [5]: 5 to 6
Structure (SMILES): COc1ccc2c(c1)c(CC(=O)N[C@@H](Cc1ccc(OCc3ccc(Br)cc3)cc1)C(=O)NS(=O)(=O)c1ccc(Cl)c([N+](=O)[O-])c1)c(C)n2C(=O)c1ccc(Cl)cc1
Ratio IC50 (Jurkat [6]): 2
Activity (Jurkat [7]): 56.3%
Activity (Jurkat [8]): 21.8%
Activity (Jurkat [9]): 21.3%
Activity (Jurkat [10]): 0.51%
Activity (Jurkat [11]): 42.3%
Activity (Jurkat [12]): 27.5%
Activity (Jurkat [13]): 29.3%
Activity (Jurkat [14]): 0.81%
Activity (Jurkat [15]): Dose-dependent effect
